Experimental data published in PubChem BioAssay AID624289 (Broad Institute, 2012).
Where “and” joins values, the source holds several entries; their conditions need not be identical. Identical values can stand only once. Calls of active or inactive are those of the source.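 The calls were made as follows: active = compounds lowering cell ATP signal with a fitted AC50 no higher than twice the top tested dose; inconclusive = flat curve with 30 to 70% signal loss, or poor fit; inactive = the rest.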

Test system: not listed separately
Test: SK-MEL-5 parental cell viability reduction, dose response, orthogonal assay for MITF inhibitor project, CellTiter-Glo, dry powder samples, set 2 (AID 624289)
Conditions: SK-MEL-5 viability, ATP luminescence (CellTiter-Glo), 24 h; at 35 µM (top of the series)
Procedure, shortened: (§1)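 Times – 24 h compound treatment at 37 °C, 5 min read delay · Material – parental SK-MEL-5 melanoma cells · Amount – 3000 cells/well · Buffer or medium – phenol red-free growth medium · Doses – multiple compound doses, pin-transferred · Detection – CellTiter-Glo luminescence of cellular ATP after brief shaking · Read-out – cell viability inferred from cellular ATP level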

In the case of `C=CCNC1=C(NCC=C)C(=O)c2ccccc2C1=O`, the activity change, negative = inhibition was -6.6% (inactive).

Test system: SK-MEL-5 viability, ATP luminescence (CellTiter-Glo), 24 h
Test: as above
Conditions: not given
Procedure, shortened: as §1

`COc1cccc(-c2cc(C(=O)NC3=C(Cl)C(=O)c4ccccc4C3=O)ccc2OC)c1` and `COc1ccc(C2=C(NC(=O)c3cccc(OC)c3)C(=O)c3ccccc3C2=O)cc1` are within 1.5-fold of each other in AC50: 22.4 µM for the first, 24.4 µM for the second.

`CCN1CCN(C2=C(Nc3ccccc3)C(=O)c3ccccc3C2=O)CC1` and `CN1CCN(C2=C(Nc3ccccc3)C(=O)c3ccccc3C2=O)CC1` are within 1.5-fold of each other in AC50: 14.2 µM for the first, 14.1 µM for the second.

Going from `CCN(CC)CCCCNC1=C(Nc2ccccc2)C(=O)c2ccccc2C1=O` to `CCN(CC)CCCNC1=C(Nc2ccccc2)C(=O)c2ccccc2C1=O`, the AC50 falls from 33.2 µM to 21.1 µM (1.6-fold).

`O=C1C(NS(=O)(=O)c2ccc(Br)cc2)=C(N2CCN(c3ccccc3)CC2)C(=O)c2ccccc21` and `CCN1CCN(C2=C(NS(=O)(=O)c3ccc(Br)cc3)C(=O)c3ccccc3C2=O)CC1` are within 1.5-fold of each other in AC50: 25.2 µM for the first, 25.4 µM for the second.

`CN1CCN(C2=C(NC(=O)c3ccc(Br)cc3)C(=O)c3ccccc3C2=O)CC1` and `CCN1CCN(C2=C(NC(=O)c3ccc(Br)cc3)C(=O)c3ccccc3C2=O)CC1` are within 1.5-fold of each other in AC50: 3.05 µM for the first, 3.7 µM for the second.

`O=C(NC1=C(c2ccc(OC(F)(F)F)cc2)C(=O)c2ccccc2C1=O)c1ccco1` and `Cc1ccc(C(=O)NC2=C(c3ccc(OC(F)(F)F)cc3)C(=O)c3ccccc3C2=O)o1` are within 1.5-fold of each other in AC50: 23.1 µM for the first, 29.5 µM for the second.

`CC(=O)NC1=C(c2cccc(Cl)c2)C(=O)c2ccccc2C1=O` and `CC(=O)NC1=C(c2ccc(Cl)cc2)C(=O)c2ccccc2C1=O` are within 1.5-fold of each other in AC50: 11.5 µM for the first, 15.8 µM for the second.

`C=CCNC1=C(NCCN(CC)CC)C(=O)c2ccccc2C1=O` and `C=CCNC1=C(NCCCN(CC)CC)C(=O)c2ccccc2C1=O` are within 1.5-fold of each other in AC50: 9.17 µM for the first, 11.5 µM for the second.

`CC(=O)NC1=C(c2ccc3c(c2)oc2ccccc23)C(=O)c2ccccc2C1=O` and `CC(=O)NC1=C(c2ccccc2)C(=O)c2ccccc2C1=O` are within 1.5-fold of each other in AC50: 17.4 µM for the first, 15.2 µM for the second.

First: C=CCNC1=C(N2CCSCC2)C(=O)c2ccccc2C1=O
Second: C=CCNC1=C(N2CCOCC2)C(=O)c2ccccc2C1=O
The AC50 of the first is 1.8-fold higher: 12.3 µM for the first, 6.79 µM for the second.

`O=C1C(NS(=O)(=O)c2ccc(Br)s2)=C(N2CCOCC2)C(=O)c2ccccc21` and `O=C1C(NS(=O)(=O)c2ccc(Br)s2)=C(N2CCCCC2)C(=O)c2ccccc21` are within 1.5-fold of each other in AC50: 23.2 µM for the first, 28.9 µM for the second.

`CCN1CCN(C2=C(NC(=O)c3ccccc3)C(=O)c3ccccc3C2=O)CC1` and `CN1CCN(C2=C(NC(=O)c3ccccc3)C(=O)c3ccccc3C2=O)CC1` are within 1.5-fold of each other in AC50: 5.2 µM for the first, 5.15 µM for the second.

`COc1ccc(C(=O)NC2=C(c3ccccc3)C(=O)c3ccccc3C2=O)cc1` and `O=C(NC1=C(c2ccccc2)C(=O)c2ccccc2C1=O)c1ccc(Br)cc1` are within 1.5-fold of each other in AC50: 21.5 µM for the first, 28.9 µM for the second.

First: NC1=CC(=O)c2ccccc2C1=O
Second: O=C1C=C(Nc2ccccc2)C(=O)c2ccccc21
The AC50 of the first is 5-fold higher: 7.35 µM for the first, 1.46 µM for the second.

Going from `CN1CCN(C2=C(NS(=O)(=O)c3ccccc3)C(=O)c3ccccc3C2=O)CC1` to `O=C1C(NS(=O)(=O)c2ccccc2)=C(N2CCOCC2)C(=O)c2ccccc21`, the AC50 rises from 11.1 µM to 19.4 µM (1.7-fold).

`COc1ccc(C2=C(NC(=O)c3cccc(Cl)c3)C(=O)c3ccccc3C2=O)cc1` and `COc1ccc(C2=C(NC(=O)c3ccc(Cl)cc3)C(=O)c3ccccc3C2=O)cc1` are within 1.5-fold of each other in AC50: 23.1 µM for the first, 25.2 µM for the second.

`COc1ccc(C(=O)NC2=C(c3ccc(OC)cc3)C(=O)c3ccccc3C2=O)cc1` and `COc1ccc(C2=C(NC(=O)c3ccccc3Cl)C(=O)c3ccccc3C2=O)cc1` are within 1.5-fold of each other in AC50: 15 µM for the first, 17.1 µM for the second.

Compared with `O=C1C(NS(=O)(=O)c2ccc(Br)cc2)=C(N2CCSCC2)C(=O)c2ccccc21`, `O=C1C(NS(=O)(=O)c2ccc(Br)cc2)=C(N2CCOCC2)C(=O)c2ccccc21` is 2.7-fold lower in AC50: 32.5 µM for the first, 12.2 µM for the second.

`O=C1C(NS(=O)(=O)c2cccs2)=C(N2CCOCC2)C(=O)c2ccccc21` and `CCN1CCN(C2=C(NS(=O)(=O)c3cccs3)C(=O)c3ccccc3C2=O)CC1` are within 1.5-fold of each other in AC50: 21.1 µM for the first, 19.2 µM for the second.

First: O=C(NC1=C(N2CCSCC2)C(=O)c2ccccc2C1=O)c1ccc(Br)cc1
Second: O=C(NC1=C(N2CCOCC2)C(=O)c2ccccc2C1=O)c1ccc(Br)cc1
The AC50 of the first is 1.8-fold higher: 28.1 µM for the first, 15.9 µM for the second.

`O=C(NC1=C(N2CCSCC2)C(=O)c2ccccc2C1=O)c1ccccc1` and `O=C(NC1=C(N2CCOCC2)C(=O)c2ccccc2C1=O)c1ccccc1` are within 1.5-fold of each other in AC50: 13.2 µM for the first, 18.2 µM for the second.

Going from `C=CCNC1=C(N2CCCCC2)C(=O)c2ccccc2C1=O` to `C=CCNC1=C(N2CCN(C)CC2)C(=O)c2ccccc2C1=O`, the AC50 rises from 2.66 µM to 20.1 µM (7.6-fold).

First: CCN(CC)CCNC1=C(Nc2ccccc2)C(=O)c2ccccc2C1=O
Second: O=C1C(Nc2ccccc2)=C(N2CCCCC2)C(=O)c2ccccc21
The AC50 of the first is 4.2-fold higher: 36.4 µM for the first, 8.69 µM for the second.

`C=CCNC1=C(NS(=O)(=O)c2cccs2)C(=O)c2ccccc2C1=O` and `C=CCNC1=C(NS(=O)(=O)c2ccc(Br)cc2)C(=O)c2ccccc2C1=O` are the same in AC50: 24.4 µM for the first, 24.4 µM for the second.

First: NC1=C(NC(=O)c2ccccc2)C(=O)c2ccccc2C1=O
Second: O=C(NC1=C(Cl)C(=O)c2ccccc2C1=O)c1ccccc1
The AC50 of the first is 2.1-fold higher: 10.1 µM for the first, 4.73 µM for the second.

`Cc1ccc(C(=O)NC2=C(c3ccccc3)C(=O)c3ccccc3C2=O)o1` and `O=C(NC1=C(c2ccccc2)C(=O)c2ccccc2C1=O)c1ccco1` are within 1.5-fold of each other in AC50: 19.3 µM for the first, 20.4 µM for the second.

First: O=C(CNc1cccc2ccccc12)N/N=C/c1ccc([N+](=O)[O-])o1
Second: COc1ccc(C2=C(NC(C)=O)C(=O)c3ccccc3C2=O)cc1
The AC50 of the first is 1.7-fold higher: 19.8 µM for the first, 11.7 µM for the second.

Going from `CCN1c2ccccc2NC2N=C(OC)C(c3ccccc3)C21` (centres undefined) to `COC1=C(NS(=O)(=O)c2ccccc2)C(=O)c2ccccc2C1=O`, the AC50 falls from 11.1 µM to 7.28 µM (1.5-fold).

Compared with `CC(=O)N(C)C1=C(N2CCOCC2)C(=O)c2ccccc2C1=O`, `CC(=O)N(C)C1=C(N2CCCCC2)C(=O)c2ccccc2C1=O` is 2.1-fold lower in AC50: 5.55 µM for the first, 2.67 µM for the second.

`CCN1CCN(C2=C(N(C)C(C)=O)C(=O)c3ccccc3C2=O)CC1` and `CC(=O)N(C)C1=C(N2CCN(C)CC2)C(=O)c2ccccc2C1=O` are within 1.5-fold of each other in AC50: 3.29 µM for the first, 3.16 µM for the second.

`COc1cccc(C2=C(NC(=O)c3ccccc3)C(=O)c3ccccc3C2=O)c1` and `O=C(NC1=C(c2ccccc2)C(=O)c2ccccc2C1=O)c1ccccc1` are within 1.5-fold of each other in AC50: 19.1 µM for the first, 20.6 µM for the second.

First: COc1ccc(S(=O)(=O)N(C(C)=O)c2ccc(OC(C)=O)c3ccccc23)cc1[N+](=O)[O-]
Second: O=C1C(NS(=O)(=O)c2ccc(Br)cc2)=C(c2ccccc2)C(=O)c2ccccc21
The AC50 of the first is 1.6-fold lower: 19.9 µM for the first, 30.9 µM for the second.

First: O=C1C(NS(=O)(=O)c2ccc(Br)s2)=C(N2CCSCC2)C(=O)c2ccccc21
Second: CN1CCN(C2=C(NS(=O)(=O)c3ccc(Br)s3)C(=O)c3ccccc3C2=O)CC1
The AC50 of the first is 2.1-fold higher: 29.1 µM for the first, 13.9 µM for the second.

Going from `CC(=O)NC1=C(c2ccc(Oc3ccccc3)cc2)C(=O)c2ccccc2C1=O` to `O=C(NC1=C(c2ccc(OC(F)(F)F)cc2)C(=O)c2ccccc2C1=O)c1ccccc1`, the AC50 rises from 14.2 µM to 24.3 µM (1.7-fold).

Compared with `C=CCNC1=C(NCCCN2CCOCC2)C(=O)c2ccccc2C1=O`, `C=CCNC1=C(N2CCN(CC)CC2)C(=O)c2ccccc2C1=O` is 1.6-fold lower in AC50: 33.1 µM for the first, 20.1 µM for the second.

First: Cc1nc2ccccc2n1/N=C/c1ccc([N+](=O)[O-])s1
Second: NC1=C(c2ccccc2)C(=O)c2ccccc2C1=O
The AC50 of the first is 4.4-fold lower: 6.5 µM for the first, 28.5 µM for the second.

`CCN1CCN(C2=C(NS(=O)(=O)c3ccc(Br)s3)C(=O)c3ccccc3C2=O)CC1` and `O=C1C(NS(=O)(=O)c2ccc(Br)cc2)=C(N2CCCCC2)C(=O)c2ccccc21` are within 1.5-fold of each other in AC50: 26.1 µM for the first, 32.6 µM for the second.

First: CCN(CC)CCCNC1=C(N(C)C(C)=O)C(=O)c2ccccc2C1=O
Second: C=CCNC1=C(N(C)C(C)=O)C(=O)c2ccccc2C1=O
The AC50 of the first is 12-fold higher: 3.19 µM for the first, 0.274 µM for the second.

For `NC1=C(c2ccc(OC(F)(F)F)cc2)C(=O)c2ccccc2C1=O`, the AC50 was > 70 µM (inactive).
In the case of `COc1ccc(C2=C(NC(=O)c3ccccc3OC)C(=O)c3ccccc3C2=O)cc1`, the AC50 was > 70 µM (inactive).
For `O=C1C(Nc2ccccc2)=C(N2CCOCC2)C(=O)c2ccccc21`, the AC50 was 29.3 µM and 24.5 µM.
In the case of `CN1CCN(C2=C(NS(=O)(=O)c3ccc(Br)cc3)C(=O)c3ccccc3C2=O)CC1`, the AC50 was > 70 µM (inactive).
In the case of `O=C(NC1=C(N2CCN(c3ccccc3)CC2)C(=O)c2ccccc2C1=O)c1ccccc1`, the AC50 was > 70 µM (inactive).
For `C[C@@H](NC1=C(Nc2ccccc2)C(=O)c2ccccc2C1=O)c1ccccc1`, the AC50 was > 70 µM (inactive).
For `C=C1C(=O)OC2C1CC/C(C)=C\CCC1(C)OC21` (centres undefined), the AC50 was > 70 µM (inactive).
For `O=C1C(Nc2ccccc2)=C(N2CCN(c3ccccc3)CC2)C(=O)c2ccccc21`, the AC50 was > 70 µM (inactive).
For `COc1ccc(C2=C(NC(=O)c3ccc(OC)cc3-c3cccc(OC)c3)C(=O)c3ccccc3C2=O)cc1`, the AC50 was > 70 µM (inactive).
With `C=CCNC1=C(Cl)C(=O)c2ccccc2C1=O` the AC50 was 5.18 µM and 7.1 µM.
With `COc1ccc(C2=C(NC(=O)c3ccc4ccccc4c3)C(=O)c3ccccc3C2=O)cc1` the AC50 was > 70 µM (inactive).
In the case of `O=C(NC1=C(c2ccc(Oc3ccccc3)cc2)C(=O)c2ccccc2C1=O)c1ccccc1`, the AC50 was > 70 µM (inactive).
